In ChEMBL document CHEMBL3045565, “Microwave synthesis, characterization and bio-efficacy evaluation of novel chalcone based 6-carbethoxy-2-cyclohexen-1-one and 2H-indazol-3-ol derivatives” (Eur J Med Chem, 2013):
In brackets after ≈: the same amount, converted by molar mass.

These molecules were tested on Bacillus thuringiensis (assay: Antibacterial activity against Bacillus thuringiensis MTCC 6941 assessed as growth inhibition at 100 ug/disk after 24 hr by disk diffusion method). Settings: MTCC 6941, 24 h, read-out: DIZ.
Format: functional
Method in brief: (§1)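 Disk diffusion on nutrient agar. Strains kept on NA slants at 37 °C and subcultured in nutrient broth before testing. A log-phase culture was spread on solidified medium, and sterile disks were loaded with compound from DMSO stock. DMSO served as control, with commercial antibiotics for reference. Plates ran 24 h at 37 °C, and inhibition zones (mm) were read in quadruplicate.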

SMILES | zone of inhibition at 100 µg/disc
CCOC(=O)C1C(=O)C=C(c2ccc(F)cc2)CC1c1ccccc1 (stereo unspecified) | 0 mm
Cc1ccc(/C=C/C(=O)c2ccc(C)cc2)cc1 [4,4'-DIMETHYLCHALCONE] | 0 mm
COc1ccc(/C=C/C(=O)c2ccc(C)cc2)cc1OC | 0 mm
CCOC(=O)C1C(=O)C=C(c2ccc(OC)c(OC)c2)CC1c1ccc(OC)cc1 (stereo unspecified) | 0 mm
CCOC(=O)C1C(=O)C=C(c2ccc(C)cc2)CC1c1ccc(C)cc1 (stereo unspecified) | 0 mm
CCOC(=O)C1C(=O)C=C(c2ccc(OC)cc2)CC1c1ccc(OC)c(OC)c1 (stereo unspecified) | 0 mm
CCOC(=O)C1C(=O)C=C(c2ccc(C)cc2)CC1c1ccc(OC)c(OC)c1 (stereo unspecified) | 0 mm
O=C(/C=C/c1ccccc1)c1ccccc1 [CHALCONE] | 0 mm
CCOC(=O)C1C(=O)C=C(c2ccc(Cl)c(Cl)c2)CC1c1ccc(OC)cc1 (stereo unspecified) | 0 mm

The molecules below were run on Athelia rolfsii (assay: Antifungal activity against Athelia rolfsii ITCC 6181 by food poisoning method). Settings: Agroathelia rolfsii.
Format: functional
Method in brief: (§2)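 Poisoned food technique on PDA at several concentrations. A 5 mm mycelial plug from the growing edge of a 2-week-old colony was placed inoculum-side down at the plate centre. Plates incubated at 27 °C until control growth was nearly complete. Colony diameter measured, percent inhibition calculated against control, LC50 derived. Four replicates per treatment.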

SMILES | LC50
CCOC(=O)C1C(=O)C=C(c2ccc(F)cc2)CC1c1ccccc1 (stereo unspecified) | 319 µg/mL (≈ 943 µM)
CCCCC(O)(Cn1cncn1)c1ccc(Cl)cc1Cl (stereo unspecified) [HEXACONAZOLE] | 1.27 µg/mL (≈ 4.04 µM)
Cc1ccc(/C=C/C(=O)c2ccc(C)cc2)cc1 [4,4'-DIMETHYLCHALCONE] | 549 µg/mL (≈ 2320 µM)
COc1ccc(/C=C/C(=O)c2ccc(C)cc2)cc1OC | 587 µg/mL (≈ 2080 µM)
CCOC(=O)C1C(=O)C=C(c2ccc(OC)c(OC)c2)CC1c1ccc(OC)cc1 (stereo unspecified) | 504 µg/mL (≈ 1230 µM)
CCOC(=O)C1C(=O)C=C(c2ccc(C)cc2)CC1c1ccc(C)cc1 (stereo unspecified) | 321 µg/mL (≈ 921 µM)
CCOC(=O)C1C(=O)C=C(c2ccc(OC)cc2)CC1c1ccc(OC)c(OC)c1 (stereo unspecified) | 315 µg/mL (≈ 767 µM)
CCOC(=O)C1C(=O)C=C(c2ccc(C)cc2)CC1c1ccc(OC)c(OC)c1 (stereo unspecified) | 317 µg/mL (≈ 804 µM)
O=C(/C=C/c1ccccc1)c1ccccc1 [CHALCONE] | 674 µg/mL (≈ 3240 µM)
CCOC(=O)C1C(=O)C=C(c2ccc(Cl)c(Cl)c2)CC1c1ccc(OC)cc1 (stereo unspecified) | 6110 µg/mL (≈ 14600 µM)

Each molecule was assayed on Staphylococcus aureus (assay: Antibacterial activity against Staphylococcus aureus MTCC 3160 assessed as growth inhibition at 100 ug/disk after 24 hr by disk diffusion method). Settings: MTCC 3160, 24 h, read-out: DIZ.
Format: functional
Method in brief: as §1

SMILES | zone of inhibition at 100 µg/disc
CCOC(=O)C1C(=O)C=C(c2ccc(F)cc2)CC1c1ccccc1 (stereo unspecified) | 0 mm
Cc1ccc(/C=C/C(=O)c2ccc(C)cc2)cc1 [4,4'-DIMETHYLCHALCONE] | 0 mm
COc1ccc(/C=C/C(=O)c2ccc(C)cc2)cc1OC | 0 mm
CCOC(=O)C1C(=O)C=C(c2ccc(OC)c(OC)c2)CC1c1ccc(OC)cc1 (stereo unspecified) | 0 mm
CCOC(=O)C1C(=O)C=C(c2ccc(C)cc2)CC1c1ccc(C)cc1 (stereo unspecified) | 0 mm
CCOC(=O)C1C(=O)C=C(c2ccc(OC)cc2)CC1c1ccc(OC)c(OC)c1 (stereo unspecified) | 0 mm
CCOC(=O)C1C(=O)C=C(c2ccc(C)cc2)CC1c1ccc(OC)c(OC)c1 (stereo unspecified) | 0 mm
O=C(/C=C/c1ccccc1)c1ccccc1 [CHALCONE] | 5 mm
CCOC(=O)C1C(=O)C=C(c2ccc(Cl)c(Cl)c2)CC1c1ccc(OC)cc1 (stereo unspecified) | 0 mm

Each molecule was assayed on Rhizoctonia solani (assay: Antifungal activity against Rhizoctonia solani ITCC 5563 by food poisoning method). Settings: not given.
Format: functional
Method in brief: as §2

SMILES | LC50
CCOC(=O)C1C(=O)C=C(c2ccc(F)cc2)CC1c1ccccc1 (stereo unspecified) | 35 µg/mL (≈ 103 µM)
CCCCC(O)(Cn1cncn1)c1ccc(Cl)cc1Cl (stereo unspecified) [HEXACONAZOLE] | 1.12 µg/mL (≈ 3.56 µM)
Cc1ccc(/C=C/C(=O)c2ccc(C)cc2)cc1 [4,4'-DIMETHYLCHALCONE] | 635 µg/mL (≈ 2690 µM)
COc1ccc(/C=C/C(=O)c2ccc(C)cc2)cc1OC | 107 µg/mL (≈ 379 µM)
CCOC(=O)C1C(=O)C=C(c2ccc(C)cc2)CC1c1ccc(C)cc1 (stereo unspecified) | 231 µg/mL (≈ 663 µM)
CCOC(=O)C1C(=O)C=C(c2ccc(OC)cc2)CC1c1ccc(OC)c(OC)c1 (stereo unspecified) | 34 µg/mL (≈ 82.8 µM)
CCOC(=O)C1C(=O)C=C(c2ccc(C)cc2)CC1c1ccc(OC)c(OC)c1 (stereo unspecified) | 189 µg/mL (≈ 479 µM)
O=C(/C=C/c1ccccc1)c1ccccc1 [CHALCONE] | 2.49 µg/mL (≈ 12 µM)
CCOC(=O)C1C(=O)C=C(c2ccc(Cl)c(Cl)c2)CC1c1ccc(OC)cc1 (stereo unspecified) | 1040 µg/mL (≈ 2490 µM)

The molecules below were run on Bacillus pumilus (assay: Antibacterial activity against Bacillus pumilus MTCC 2466 assessed as growth inhibition at 100 ug/disk after 24 hr by disk diffusion method). Settings: MTCC 2466, 24 h, read-out: DIZ.
Format: functional
Method in brief: as §1

SMILES | zone of inhibition at 100 µg/disc
CCOC(=O)C1C(=O)C=C(c2ccc(F)cc2)CC1c1ccccc1 (stereo unspecified) | 0 mm
Cc1ccc(/C=C/C(=O)c2ccc(C)cc2)cc1 [4,4'-DIMETHYLCHALCONE] | 0 mm
COc1ccc(/C=C/C(=O)c2ccc(C)cc2)cc1OC | 0 mm
CCOC(=O)C1C(=O)C=C(c2ccc(OC)c(OC)c2)CC1c1ccc(OC)cc1 (stereo unspecified) | 0 mm
CCOC(=O)C1C(=O)C=C(c2ccc(C)cc2)CC1c1ccc(C)cc1 (stereo unspecified) | 0 mm
CCOC(=O)C1C(=O)C=C(c2ccc(OC)cc2)CC1c1ccc(OC)c(OC)c1 (stereo unspecified) | 0 mm
CCOC(=O)C1C(=O)C=C(c2ccc(C)cc2)CC1c1ccc(OC)c(OC)c1 (stereo unspecified) | 0 mm
O=C(/C=C/c1ccccc1)c1ccccc1 [CHALCONE] | 0 mm
CCOC(=O)C1C(=O)C=C(c2ccc(Cl)c(Cl)c2)CC1c1ccc(OC)cc1 (stereo unspecified) | 0 mm

These molecules were tested on Pseudomonas aeruginosa (assay: Antibacterial activity against Pseudomonas aeruginosa MTCC 2581 assessed as growth inhibition at 100 ug/disk after 24 hr by disk diffusion method). Settings: MTCC 2581, 24 h, read-out: DIZ.
Format: functional
Method in brief: as §1

SMILES | zone of inhibition at 100 µg/disc
CCOC(=O)C1C(=O)C=C(c2ccc(F)cc2)CC1c1ccccc1 (stereo unspecified) | 0 mm
Cc1ccc(/C=C/C(=O)c2ccc(C)cc2)cc1 [4,4'-DIMETHYLCHALCONE] | 0 mm
COc1ccc(/C=C/C(=O)c2ccc(C)cc2)cc1OC | 0 mm
CCOC(=O)C1C(=O)C=C(c2ccc(OC)c(OC)c2)CC1c1ccc(OC)cc1 (stereo unspecified) | 0 mm
CCOC(=O)C1C(=O)C=C(c2ccc(C)cc2)CC1c1ccc(C)cc1 (stereo unspecified) | 10 mm
CCOC(=O)C1C(=O)C=C(c2ccc(OC)cc2)CC1c1ccc(OC)c(OC)c1 (stereo unspecified) | 0 mm
CCOC(=O)C1C(=O)C=C(c2ccc(C)cc2)CC1c1ccc(OC)c(OC)c1 (stereo unspecified) | 0 mm
O=C(/C=C/c1ccccc1)c1ccccc1 [CHALCONE] | 10 mm
CCOC(=O)C1C(=O)C=C(c2ccc(Cl)c(Cl)c2)CC1c1ccc(OC)cc1 (stereo unspecified) | 0 mm

The molecules below were run on Klebsiella pneumoniae (assay: Antibacterial activity against Klebsiella pneumoniae MTCC 7028 assessed as growth inhibition at 100 ug/disk after 24 hr by disk diffusion method). Settings: MTCC 7028, 24 h, read-out: DIZ.
Format: functional
Method in brief: as §1

SMILES | zone of inhibition at 100 µg/disc
CCOC(=O)C1C(=O)C=C(c2ccc(F)cc2)CC1c1ccccc1 (stereo unspecified) | 10 mm
Cc1ccc(/C=C/C(=O)c2ccc(C)cc2)cc1 [4,4'-DIMETHYLCHALCONE] | 0 mm
COc1ccc(/C=C/C(=O)c2ccc(C)cc2)cc1OC | 0 mm
CCOC(=O)C1C(=O)C=C(c2ccc(OC)c(OC)c2)CC1c1ccc(OC)cc1 (stereo unspecified) | 0 mm
CCOC(=O)C1C(=O)C=C(c2ccc(C)cc2)CC1c1ccc(C)cc1 (stereo unspecified) | 5 mm
CCOC(=O)C1C(=O)C=C(c2ccc(OC)cc2)CC1c1ccc(OC)c(OC)c1 (stereo unspecified) | 0 mm
CCOC(=O)C1C(=O)C=C(c2ccc(C)cc2)CC1c1ccc(OC)c(OC)c1 (stereo unspecified) | 0 mm
O=C(/C=C/c1ccccc1)c1ccccc1 [CHALCONE] | 0 mm
CCOC(=O)C1C(=O)C=C(c2ccc(Cl)c(Cl)c2)CC1c1ccc(OC)cc1 (stereo unspecified) | 0 mm

The molecules below were run on Dickeya chrysanthemi (assay: Antibacterial activity against Erwinia chrysanthemi ITCC B-40 assessed as as growth inhibition at 100 ug/disk after 24 hr by disk diffusion method). Settings: ITCC B-40, 24 h, read-out: DIZ.
Format: functional
Method in brief: as §1

SMILES | zone of inhibition at 100 µg/disc
CCOC(=O)C1C(=O)C=C(c2ccc(F)cc2)CC1c1ccccc1 (stereo unspecified) | 10 mm
Cc1ccc(/C=C/C(=O)c2ccc(C)cc2)cc1 [4,4'-DIMETHYLCHALCONE] | 0 mm
COc1ccc(/C=C/C(=O)c2ccc(C)cc2)cc1OC | 0 mm
CCOC(=O)C1C(=O)C=C(c2ccc(OC)c(OC)c2)CC1c1ccc(OC)cc1 (stereo unspecified) | 10 mm
CCOC(=O)C1C(=O)C=C(c2ccc(C)cc2)CC1c1ccc(C)cc1 (stereo unspecified) | 0 mm
CCOC(=O)C1C(=O)C=C(c2ccc(OC)cc2)CC1c1ccc(OC)c(OC)c1 (stereo unspecified) | 0 mm
CCOC(=O)C1C(=O)C=C(c2ccc(C)cc2)CC1c1ccc(OC)c(OC)c1 (stereo unspecified) | 0 mm
O=C(/C=C/c1ccccc1)c1ccccc1 [CHALCONE] | 10 mm
CCOC(=O)C1C(=O)C=C(c2ccc(Cl)c(Cl)c2)CC1c1ccc(OC)cc1 (stereo unspecified) | 0 mm

Each molecule was assayed on Xanthomonas oryzae (assay: Antibacterial activity against Xanthomonas oryzae ITCC B-47 assessed as as growth inhibition at 100 ug/disk after 24 hr by disk diffusion method). Settings: ITCC B-47, 24 h, read-out: DIZ.
Format: functional

SMILES | zone of inhibition at 100 µg/disc
CCOC(=O)C1C(=O)C=C(c2ccc(F)cc2)CC1c1ccccc1 (stereo unspecified) | 0 mm
Cc1ccc(/C=C/C(=O)c2ccc(C)cc2)cc1 [4,4'-DIMETHYLCHALCONE] | 0 mm
COc1ccc(/C=C/C(=O)c2ccc(C)cc2)cc1OC | 0 mm
CCOC(=O)C1C(=O)C=C(c2ccc(OC)c(OC)c2)CC1c1ccc(OC)cc1 (stereo unspecified) | 0 mm
CCOC(=O)C1C(=O)C=C(c2ccc(C)cc2)CC1c1ccc(C)cc1 (stereo unspecified) | 0 mm
CCOC(=O)C1C(=O)C=C(c2ccc(OC)cc2)CC1c1ccc(OC)c(OC)c1 (stereo unspecified) | 0 mm
CCOC(=O)C1C(=O)C=C(c2ccc(C)cc2)CC1c1ccc(OC)c(OC)c1 (stereo unspecified) | 0 mm
O=C(/C=C/c1ccccc1)c1ccccc1 [CHALCONE] | 0 mm
CCOC(=O)C1C(=O)C=C(c2ccc(Cl)c(Cl)c2)CC1c1ccc(OC)cc1 (stereo unspecified) | 0 mm

Each molecule was assayed on Radical scavenging activity (assay: Antioxidant activity assessed as DPPH free radical scavenging activity after 20 min by UV-Vis spectrophotometric analysis). Settings: not given.
Format: functional
Parameters: concentration or dose not given beside the values
Method in brief: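 DPPH radical scavenging: samples were held at room temperature for 20 min in the dark, and absorbance was read at 517 nm. The control contained DMSO without compound, and methanol was used for baseline correction. Scavenging percentage was calculated from the absorbances.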

SMILES | Activity
CCOC(=O)C1C(=O)C=C(c2ccc(F)cc2)CC1c1ccccc1 (stereo unspecified) | 3.86%
Cc1ccc(/C=C/C(=O)c2ccc(C)cc2)cc1 [4,4'-DIMETHYLCHALCONE] | 1.19%
COc1ccc(/C=C/C(=O)c2ccc(C)cc2)cc1OC | 0.71%
CCOC(=O)C1C(=O)C=C(c2ccc(OC)c(OC)c2)CC1c1ccc(OC)cc1 (stereo unspecified) | 11.3%
CCOC(=O)C1C(=O)C=C(c2ccc(C)cc2)CC1c1ccc(C)cc1 (stereo unspecified) | 3.54%
CCOC(=O)C1C(=O)C=C(c2ccc(OC)cc2)CC1c1ccc(OC)c(OC)c1 (stereo unspecified) | 4.71%
CCOC(=O)C1C(=O)C=C(c2ccc(C)cc2)CC1c1ccc(OC)c(OC)c1 (stereo unspecified) | 7.38%
O=C(/C=C/c1ccccc1)c1ccccc1 [CHALCONE] | 9.11%
CCOC(=O)C1C(=O)C=C(c2ccc(Cl)c(Cl)c2)CC1c1ccc(OC)cc1 (stereo unspecified) | 2.92%
